Data set [1] addresses T1, Na(+)/H(+) exchange regulatory cofactor NHE-RF2 (Homo sapiens, UniProt Q15599). Description: Binding affinity to NHERF2 PDZ1 domain (unknown origin) expressed in Escherichia coli BL21 incubated for 1 hr by fluorescence polarization based competition assay. The gist of the method: (§1)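 CAL, NHERF1 and NHERF2 PDZ domains carried a C-terminal His6 tag, were expressed in E. coli BL21 (0.1 mM IPTG, 16 h at 18 °C) and purified on Ni-NTA. For direct binding, 50 nM fluorescein-labelled peptide was titrated with PDZ protein (0–2.5 μM CAL; 0–25 μM NHERF1/2) in PBS pH 7.4 with 0.01% Triton X-100 and 2 mM TCEP for 1 h at room temperature. Fluorescence polarization gave KD; n = 3.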
In general terms: In fluorescence polarisation assays a small probe gives low polarisation when free and higher when bound to something large.

Data set [2] concerns the target T1, Na(+)/H(+) exchange regulatory cofactor NHE-RF2. Description: Binding affinity to NHERF2 PDZ2 domain (unknown origin) expressed in Escherichia coli BL21 incubated for 1 hr by fluorescence polarization based competition assay.
The species entered for data set [3] is Homo sapiens. Description: Selectivity index, ratio of Kd for binding affinity to NHERF1 PDZ1 domain (unknown origin) expressed in Escherichia coli BL21 to Kd for binding affinity to C-terminal His6 tagged CAL PDZ domain (unknown origin) expressed in Escherichia coli BL21. The gist of the method: as §1
The target in data set [4] is T2, Na(+)/H(+) exchange regulatory cofactor NHE-RF1 (Homo sapiens, UniProt O14745).
T2 sequence (O14745 whole entry): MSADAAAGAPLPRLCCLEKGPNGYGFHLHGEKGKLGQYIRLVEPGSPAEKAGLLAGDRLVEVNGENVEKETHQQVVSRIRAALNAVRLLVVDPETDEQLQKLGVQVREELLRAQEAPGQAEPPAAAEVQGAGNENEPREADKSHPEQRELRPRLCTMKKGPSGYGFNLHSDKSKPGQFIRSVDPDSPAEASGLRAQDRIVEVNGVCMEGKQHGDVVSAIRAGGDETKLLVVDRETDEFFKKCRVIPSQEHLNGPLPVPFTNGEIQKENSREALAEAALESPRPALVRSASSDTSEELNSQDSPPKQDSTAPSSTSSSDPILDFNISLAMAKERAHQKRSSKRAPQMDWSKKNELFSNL
Nature of the data set: Binding affinity to NHERF1 PDZ1 domain (unknown origin) expressed in Escherichia coli BL21 incubated for 1 hr by fluorescence polarization based competition assay. The gist of the method: as §1

For data set [5], the species on record is Homo sapiens. Description: Selectivity index, ratio of Kd for binding affinity to NHERF2 PDZ1 domain (unknown origin) expressed in Escherichia coli BL21 to Kd for binding affinity to C-terminal His6 tagged CAL PDZ domain (unknown origin) expressed in Escherichia coli BL21. Put shortly:
as §1

Data set [6] addresses T3, Golgi-associated PDZ and coiled-coil motif-containing protein (Homo sapiens, UniProt Q9HD26). Description: Binding affinity to C-terminal His6 tagged CAL PDZ domain (unknown origin) expressed in Escherichia coli BL21 incubated for 1 hr by fluorescence polarization assay.
Data set [7] concerns Cystic fibrosis transmembrane conductance regulator (Homo sapiens), P13569 [F508del]. Nature of the data set: Corrector activity at CFTR F508del mutant in human CF-HBE cells isolated from patient with F508del mutation assessed as increase in short-circuit current at 5 uM incubated for 24 hrs. The data set is classed as cell-based. The conditions noted are these: Epithelial cell, filed as activator. The gist of the method: (§2)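 Primary bronchial epithelia from F508del/F508del donors (three donors) were grown at air/liquid interface and given corrector (5 μM VX-661) or none. After 24 h, peptide or DMSO was applied apically in Hank's solution for 1 h, then removed, and cells were kept a further 24 h. Ussing chambers used Ringer's with a low-chloride apical side. Isc changes were read after forskolin (10 μM) activation and Inh-172 inhibition; n = 5 filters.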
Chain of Cystic fibrosis transmembrane conductance regulator (Homo sapiens), P13569 [F508del] (P13569 as listed by the source): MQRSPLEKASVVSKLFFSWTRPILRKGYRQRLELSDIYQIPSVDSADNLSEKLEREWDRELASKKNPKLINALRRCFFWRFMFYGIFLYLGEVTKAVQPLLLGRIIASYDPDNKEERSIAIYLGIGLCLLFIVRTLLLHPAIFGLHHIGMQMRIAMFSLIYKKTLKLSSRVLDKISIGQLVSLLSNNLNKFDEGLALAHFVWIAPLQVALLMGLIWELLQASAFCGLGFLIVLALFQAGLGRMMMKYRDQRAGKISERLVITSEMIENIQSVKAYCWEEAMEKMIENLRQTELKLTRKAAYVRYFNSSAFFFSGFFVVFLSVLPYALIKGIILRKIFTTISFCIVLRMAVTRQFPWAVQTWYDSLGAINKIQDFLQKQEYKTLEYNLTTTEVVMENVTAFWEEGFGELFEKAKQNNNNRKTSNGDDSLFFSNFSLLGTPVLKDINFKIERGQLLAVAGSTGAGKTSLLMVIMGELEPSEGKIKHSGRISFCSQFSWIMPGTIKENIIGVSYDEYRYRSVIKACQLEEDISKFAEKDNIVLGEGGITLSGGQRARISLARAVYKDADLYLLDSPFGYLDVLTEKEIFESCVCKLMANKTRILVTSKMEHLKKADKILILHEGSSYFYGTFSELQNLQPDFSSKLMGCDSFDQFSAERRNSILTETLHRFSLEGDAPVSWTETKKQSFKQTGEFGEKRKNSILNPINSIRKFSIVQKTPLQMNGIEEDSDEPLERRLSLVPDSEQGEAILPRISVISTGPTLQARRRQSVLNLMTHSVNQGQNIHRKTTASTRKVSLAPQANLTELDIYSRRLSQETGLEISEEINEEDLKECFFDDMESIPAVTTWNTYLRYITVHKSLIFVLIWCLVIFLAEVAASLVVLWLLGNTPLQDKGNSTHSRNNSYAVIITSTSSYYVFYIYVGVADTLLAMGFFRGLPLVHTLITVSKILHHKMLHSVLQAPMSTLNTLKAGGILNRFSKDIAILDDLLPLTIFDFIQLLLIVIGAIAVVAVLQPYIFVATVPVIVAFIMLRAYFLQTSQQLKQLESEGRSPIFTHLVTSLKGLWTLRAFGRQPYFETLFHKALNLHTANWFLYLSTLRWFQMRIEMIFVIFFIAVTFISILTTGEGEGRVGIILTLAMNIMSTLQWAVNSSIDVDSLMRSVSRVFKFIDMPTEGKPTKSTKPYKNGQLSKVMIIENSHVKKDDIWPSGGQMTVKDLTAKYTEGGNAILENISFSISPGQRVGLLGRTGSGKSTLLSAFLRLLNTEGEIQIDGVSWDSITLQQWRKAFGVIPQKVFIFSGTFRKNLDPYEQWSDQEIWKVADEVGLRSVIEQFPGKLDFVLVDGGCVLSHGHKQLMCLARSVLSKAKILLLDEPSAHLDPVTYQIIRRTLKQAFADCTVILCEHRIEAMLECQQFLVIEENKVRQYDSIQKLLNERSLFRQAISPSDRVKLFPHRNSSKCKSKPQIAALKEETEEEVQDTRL

Data set [8] concerns Epithelial cell. Description: Inhibition of CAL and CFTR F508del mutant interaction in human CF-HBE cells isolated from patient with F508del mutation assessed as increase in short-circuit current at 100 nM incubated for 24 hrs in presence of 5 uM VX-809 by relative to VX-809 alone. It is filed as cell-based. Conditions: time 2.0 hrs, in the assay text read “incubated for 2 hrs” for “incubated for 24 hrs”. The gist of the method: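 Primary F508del-homozygous bronchial epithelia from one donor, grown at air/liquid interface, were treated with 5 μM VX-809 for 48 h, then with 100 nM peptide for 2 h. Short-circuit current was measured in an Ussing chamber and scaled to VX-809 alone (100%). Results are 2–3 replicates per condition.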

The nature of data set [9]: Half life in 25% human serum at 100 uM incubated for 24 hrs at 37 degC by HPLC analysis. It is filed as ADME, cell-free. The gist of the method: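 Human serum diluted 1:4 in DPBS was pre-warmed to 37 °C, and peptide (100 μM final) was incubated in it at 37 °C. At each time point, aliquots were deproteinized with 15% TCA in MeOH plus MeCN for 24 h at 4 °C and centrifuged. Supernatants were analysed by reversed-phase HPLC, reading at 214 nm, for intact peptide remaining.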

The nature of data set [10]: Drug uptake in human HeLa cells at 5 uM incubated for 2 hrs by flow cytometry relative to CPP9. It is filed as ADME, cell-based. The gist of the method:
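Naphthofluorescein-labelled cyclic peptides (5 μM final, 0.5% DMSO, in DMEM with 10% FBS) were applied to HeLa cells, seeded the day before at 15 × 10^4 per well, for 2 h at 37 °C. Cells were washed with cold DPBS, trypsinized and analysed by flow cytometry. Mean fluorescence was expressed as % of CPP9; n = 3.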
(In flow cytometry, cells or beads pass a laser one at a time.)

Data set [11] addresses T3, Golgi-associated PDZ and coiled-coil motif-containing protein. Description: Binding affinity to C-terminal His6 tagged CAL PDZ domain (unknown origin) expressed in Escherichia coli BL21 incubated for 1 hr using FAM-22 probe by fluorescence polarization based competition assay.
Another data set relates to HCT-116. Description: Toxicity in human HCT-116 cells assessed as reduction in cell viability up to 50 uM incubated for 72 hrs by MTT assay. The data set is classed as cell-based. The conditions noted are these: hct-116, 72 h. The gist of the method:
(§3)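 CFBE41o-, HCT116 or H358 cells were seeded at 5 × 10^3 per well and the next day exposed for 72 h at 37 °C to serial dilutions of peptide in DPBS at constant 0.5% DMSO. MTT was added for 4 h, formazan was solubilized with SDS-HCl overnight and absorbance read at 565 nm. Viability was expressed relative to 0.5% DMSO controls (100%); n = 3.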
For orientation: Tetrazolium dyes change colour on reduction, which living cells bring about.

Data set [12] in a line: Drug metabolism in human HCT-116 cells assessed as formation of (2S)-2-[[(2S)-2-[[(2S,3R)-2-[[(2R)-2-[[(2S)-1-[(2S)-2-[[(2S)-2-[[(2S)-2-[[(2S)-2-[[(2R)-2-[[(2R)-2-acetamido-3-sulfanyl-propanoyl]amino]-5-guanidino-pentanoyl]amino]-5-guanidino-pentanoyl]amino]-5-guanidino-pentanoyl]amino]-3-(2-naphthyl)propanoyl]amino]-3-(benzothiophen-3-yl)propanoyl]piperidine-2-carbonyl]amino]-3-methyl-3-sulfanyl-butanoyl]amino]-3-hydroxy-butanoyl]amino]-5-guanidino-pentanoyl]amino]-3,3-dimethyl-butanoic acid at 5 uM incubated for 4 to 24 hrs by MALDI-TOF-TOF mass spectrometry. It is filed as ADME, cell-based. Conditions: hct-116, 5 µM, time 4-24 hrs. The gist of the method:
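HCT116 spheroids (7,000 cells seeded on agarose, grown 12 days) were exposed to 5 μM cyclic peptide for 4 or 24 h. They were washed, gelatin-embedded and cut into 16 μm sections. Positive-ion MALDI-TOF-TOF imaging (m/z 360–1400) gave heatmaps, scaled to the most intense signal, for intact peptide and about 20 possible proteolytic fragments.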

Data set [13] is described as follows: Toxicity in human CFBE41o- cells assessed as reduction in cell viability up to 50 uM incubated for 72 hrs by MTT assay. It is filed as cell-based. Put shortly:
as §3

For data set [14], the system named is Epithelial cell. Nature of the data set: Inhibition of CAL and CFTR F508del mutant interaction in human CF-HBE cells isolated from patient with F508del mutation assessed as increase in short-circuit current incubated for 24 hrs in presence of 5 uM VX-661 by relative to VX-661 alone. It is filed as cell-based. The gist of the method: as §2
Another data set deals with NCI-H358. Nature of the data set: Toxicity in human NCI-H358 cells assessed as reduction in cell viability up to 50 uM incubated for 72 hrs by MTT assay. The data set is classed as cell-based. Conditions: nci-h358, 72 h. The gist of the method: as §3
Data set [15] has as its target T3, Golgi-associated PDZ and coiled-coil motif-containing protein. Description: Binding affinity to C-terminal His6 tagged CAL PDZ domain (unknown origin) expressed in Escherichia coli BL21 incubated for 1 hr using FAM-ANSRWPTSII-OH probe by fluorescence polarization based competition assay.
The nature of data set [16]: Drug uptake in human HeLa cells assessed as absolute cytosolic entry efficiency at 5 uM incubated for 2 hrs by flow cytometry. The data set is classed as ADME, subcellular, Cytoplasm.

This note sets out measurements from ChEMBL document CHEMBL4699666, “Cyclic Peptidyl Inhibitors against CAL/CFTR Interaction for Treatment of Cystic Fibrosis” (J Med Chem, 2020).

The Kd is the constant that tells how readily two partners part at equilibrium. Low readings indicate higher affinity, high ones lower affinity. By half-life is commonly meant the time in which the quantity being followed falls by half. Low values mean fast loss, high ones slow loss. By IC50 is commonly meant the concentration at which inhibition is half-maximal. A high value points to a need for much substance.

The source made the active and inactive calls. The rule behind the calls is not given here. Positions of bridges follow the written chain, without caps; N, C: chain ends. Non-standard residues stand in square brackets, D forms with d. Residues, ends and D or L forms follow the SMILES beside them. 2Nal = N[C@@H](Cc1ccc2ccccc2c1)C(=O)O; Bta = N[C@@H](Cc1csc2ccccc12)C(=O)O; Pen = CC(C)(S)[C@H](N)C(=O)O; Tle = CC(C)(C)[C@H](N)C(=O)O; Pip = O=C(O)[C@@H]1CCCCN1

T1 sequence (Q15599 whole entry, the tested form may be a part): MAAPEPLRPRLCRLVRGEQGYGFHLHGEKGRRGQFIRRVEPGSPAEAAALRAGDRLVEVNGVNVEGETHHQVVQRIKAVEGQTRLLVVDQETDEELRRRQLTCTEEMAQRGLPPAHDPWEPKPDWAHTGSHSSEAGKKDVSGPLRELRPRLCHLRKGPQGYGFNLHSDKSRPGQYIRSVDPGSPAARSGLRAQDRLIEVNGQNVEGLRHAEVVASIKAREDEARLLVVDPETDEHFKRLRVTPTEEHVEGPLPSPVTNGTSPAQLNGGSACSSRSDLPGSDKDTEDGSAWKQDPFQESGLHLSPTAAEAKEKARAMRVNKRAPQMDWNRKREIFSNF

As for `C[C@@H](O)[C@H](NC(=O)[C@@H](NC(=O)[C@@H](NC(=O)[C@H](Cc1csc2ccccc12)NC(=O)[C@H](Cc1ccc2ccccc2c1)NC(=O)[C@H](CCCNC(=N)N)NC(=O)[C@H](CCCNC(=N)N)NC(=O)[C@@H](CCCNC(=N)N)NC(=O)[C@H](CS)NC(=O)COCCOCCNC(=O)c1ccc2c(c1)C(=O)OC21c2ccc(O)cc2Oc2cc(O)ccc21)C(C)(C)S)C(C)(C)C)C(=O)N[C@@H](CCCNC(=N)N)C(=O)N[C@H](C(=O)O)C(C)(C)C`, the Kd in [1] came to 560 nM; in data set [2] it was 2820 nM; in [4] it was 330 nM; in [6] it was 49 nM. The figures for the Ratio in the data set filed under Homo sapiens [3] and in the data set filed under Homo sapiens [5] were 6.7 and 11.4, respectively.
On to `CC(C)(CO)c1cc2cc(NC(=O)C3(c4ccc5c(c4)OC(F)(F)O5)CC3)c(F)cc2n1C[C@@H](O)CO`, for which the outcome in data set [7] was Active.
With `CC(=O)N[C@H]1CSSC(C)(C)[C@@H](C(=O)N[C@H](C(=O)N[C@H](C(=O)N[C@@H](CCCNC(=N)N)C(=O)N[C@H](C(=O)O)C(C)(C)C)[C@@H](C)O)C(C)(C)C)NC(=O)[C@H](Cc2csc3ccccc23)NC(=O)[C@H](Cc2ccc3ccccc3c2)NC(=O)[C@H](CCCNC(=N)N)NC(=O)[C@H](CCCNC(=N)N)NC(=O)[C@@H](CCCNC(=N)N)NC1=O` (Ac-C[dR]RR[2Nal][Bta][Pen][Tle]TR[Tle]-OH; disulfide 1-7), the inhibition result in the data set with Epithelial cell [8] is “inactive”.
For the compound `CC(=O)N[C@@H](CS)C(=O)N[C@H](CCCNC(=N)N)C(=O)N[C@@H](CCCNC(=N)N)C(=O)N[C@@H](CCCNC(=N)N)C(=O)N[C@@H](Cc1ccc2ccccc2c1)C(=O)N[C@@H](Cc1csc2ccccc12)C(=O)N1CCCC[C@H]1C(=O)N[C@H](C(=O)N[C@H](C(=O)N[C@@H](CCCNC(=N)N)C(=O)N[C@H](C(=O)O)C(C)(C)C)[C@@H](C)O)C(C)(C)S` (Ac-C[dR]RR[2Nal][Bta][Pip][Pen]TR[Tle]-OH), the half-life at 100 µM in data set [9] is more than 24 h. Besides, the Drug uptake in data set [10] was 61%. Also, in data set [11], the IC50 was 20 nM.
For `CC(=O)N[C@H]1CSSC(C)(C)[C@@H](C(=O)N[C@H](C(=O)N[C@@H](CCCNC(=N)N)C(=O)N[C@H](C(=O)O)C(C)(C)C)[C@@H](C)O)NC(=O)[C@@H]2CCCCN2C(=O)[C@H](Cc2csc3ccccc23)NC(=O)[C@H](Cc2ccc3ccccc3c2)NC(=O)[C@H](CCCNC(=N)N)NC(=O)[C@H](CCCNC(=N)N)NC(=O)[C@@H](CCCNC(=N)N)NC1=O` (Ac-C[dR]RR[2Nal][Bta][Pip][Pen]TR[Tle]-OH; disulfide 1-8), the Activity result (in the data set on HCT-116; in data set [13]; in the data set on NCI-H358) was “Non-Toxic” in each case. In addition, the Drug metabolism entry in data set [12] is recorded as “Metabolite_Detected”. In addition, in the data set on Epithelial cell [14], the conc. at maximal effect is 100 nM. The inhibition entry with Epithelial cell [14] is “Dose-dependent effect”.
Turning to `CC(=O)N[C@@H](CCCNC(=N)N)C(=O)N[C@@H](CCCNC(=N)N)C(=O)N[C@@H](Cc1ccccc1)C(=O)N[C@@H](Cc1c[nH]c2ccccc12)C(=O)N[C@H](CS)C(=O)N[C@@H](CS)C(=O)N[C@H](C(=O)N[C@@H](CCCNC(=N)N)C(=O)N[C@H](C(=O)O)C(C)(C)C)[C@@H](C)O` (Ac-RRFW[dC]CTR[Tle]-OH), the IC50 in data set [15] came out at 10000 nM. This lies in the double-digit micromolar range.
On to `N=C(N)NCCC[C@@H]1NC(=O)[C@H](Cc2ccc3ccccc3c2)NC(=O)[C@@H](Cc2ccccc2)NC(=O)[C@H](CCC(N)=O)NC(=O)[C@@H](CCCNC(=N)N)NC(=O)[C@H](CCCNC(=N)N)NC(=O)[C@@H](CCCNC(=N)N)NC1=O` (cyclo([2Nal]R[dR]R[dR]Q[dF])), for which, in data set [16], the Drug uptake turned out to be 62%.
